# Measured values from ChEMBL document CHEMBL1150804, “Nonnucleoside inhibitor of measles virus RNA-dependent RNA polymerase complex activity” (Antimicrob Agents Chemother, 2007).
# Activity calls are given as the source filed them. The rule behind the calls is not given here.
# Columns and labels:
# Measles morbillivirus [1] = assay: Antiviral activity against measles virus Edm in Vero cells expressing human SLAM assessed as reduction of virus yield; assay type: functional, organism-based
# [2] = Cytotoxicity against african green monkey Vero cells expressing human SLAM by Promega assay; assay type: cell-based; details: chlorocebus sabaeus
# Procedure, shortened: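 LDH-release assay: 12,000 cells/well exposed 24 h at 37°C to twofold compound dilutions (top 150 μM, or 300 μM for one compound), four replicates. Formazan read at 490 nm; % viability = 100 − [(experimental − background)/(maximum − background) × 100]; four experiments.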
# [3] = Selectivity index, ratio of CC50 for african green monkey Vero cells by Promega assay to IC50 for measles virus Edm; assay type: functional
# [4] = Cytotoxicity against african green monkey Vero cells expressing human SLAM assessed as reduction in viable cells after 30 hrs by trypan blue exclusion assay; assay type: cell-based; details: chlorocebus sabaeus
# Procedure, shortened: (§1)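 Trypan blue exclusion: 2 × 10^5 cells/well with fivefold compound dilutions (top 500 μM), 37°C for 30 h, three replicates per concentration. Detached cells stained with trypan blue 15 min at room temperature; live cells counted on a hemacytometer; expressed vs DMSO controls; three experiments.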
# [5] = Selectivity index, ratio of CC50 for african green monkey Vero cells by trypan blue exclusion assay to IC50 for measles virus Edm; assay type: functional
# Measles morbillivirus [6] = assay: Antiviral activity against measles virus assessed as inhibition of viral H and F protein-mediated cell-cell fusion at 150 uM; assay type: functional, organism-based
# Procedure, shortened: (§2)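 Cells (6 × 10^5/well) transfected with 4 μg each of MV H and F plasmids; at 4 h moved into wells with twofold compound dilutions (top 150 μM). Fusion scored microscopically, photographed at 24 h; at 48 h syncytium-linked cytotoxicity measured by LDH-release assay, % vs DMSO; four replicates.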
# Measles morbillivirus [7] = assay: Antiviral activity against measles virus assessed as inhibition of viral H and F protein-mediated cell-cell fusion; assay type: functional, organism-based; procedure, shortened: as §2
# Measles morbillivirus [8] = assay: Antiviral activity against measles virus assessed as inhibition of virus mediated cytopathogenicity at 15 uMby syncytium formation assay; assay type: functional, organism-based; details: 15 uM
# Measles morbillivirus [9] = assay: Antiviral activity against measles virus assessed as inhibition of viral H and F protein-mediated cell-cell fusion at 15 uM; assay type: functional, organism-based; procedure, shortened: as §2
# Measles morbillivirus [10] = assay: Antiviral activity against measles virus genotype D9 assessed as reduction of virus yield; assay type: functional, organism-based
# Procedure, shortened: (§3)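 Clinical MV isolates (grown on Vero-SLAM) infected at MOI 0.1 PFU/cell into 4 × 10^5 cells with threefold compound dilutions (top 37.5 μM) or DMSO at 37°C. At 36 h, cell-associated virus titered by TCID50; EC50 at 50% of DMSO yield; two experiments.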
# [11] = system: Measles virus genotype D7; assay: Antiviral activity against measles virus genotype D7 assessed as reduction of virus yield; assay type: functional, organism-based; details: Measles morbillivirus; procedure, shortened: as §3
# [12] = system: Measles virus genotype D6; assay: Antiviral activity against measles virus genotype D6 assessed as reduction of virus yield; assay type: functional, organism-based; details: Measles morbillivirus; procedure, shortened: as §3
# Measles morbillivirus [13] = assay: Antiviral activity against measles virus genotype C assessed as reduction of virus yield; assay type: functional, organism-based; procedure, shortened: as §3
# Measles morbillivirus [14] = assay: Antiviral activity against measles virus genotype B3-2 assessed as reduction of virus yield; assay type: functional, organism-based; procedure, shortened: as §3
# Vero = assay: Cytotoxicity against african green monkey Vero cells expressing human SLAM assessed as reduction in viable cells at 500 uM after 30 hrs by trypan blue exclusion assay; assay type: cell-based; details: chlorocebus sabaeus; procedure, shortened: as §1
# Measles morbillivirus [15] = assay: Antiviral activity against measles virus Alaska assessed as reduction of virus yield in presence of 10 mg/ml BSA; assay type: functional, organism-based
# Procedure, shortened: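 Specificity test with MV-Alaska: 4 × 10^5 cells infected in serum-free medium at MOI 0.1 or 0.5 PFU/cell with fourfold dilutions (top 12.5 μM), with or without BSA at 10 mg/ml final.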
# Morbillivirus canis = assay: Antiviral activity against Canine distemper virus assessed as reduction of virus yield; assay type: functional, organism-based
# Procedure, shortened: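 Virus-yield dose-response: 4 × 10^5 cells/well infected at MOI 0.1 PFU/cell (CDV stocks grown on Vero-dogSLAM) with twofold compound dilutions (top 75 μM) or DMSO; kept at 37°C with compound. At 36 h, cell-associated virus titered by TCID50 (Spearman-Karber); titers normalized to DMSO; EC50 taken at 50% of DMSO yield; two experiments.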
# [16] = system: Human parainfluenza virus 2; assay: Antiviral activity against human parainfluenza virus 2 assessed as reduction of virus yield at 75 uM; assay type: functional, organism-based; details: Human orthorubulavirus 2
# Measles morbillivirus [17] = assay: Antiviral activity against measles virus Edm in Vero cells expressing human SLAM assessed as reduction of virus yield preincubated in culture medium for 24 hrs; assay type: functional, organism-based
# Measles morbillivirus [18] = assay: Antiviral activity against measles virus genotype G2 assessed as reduction of virus yield; assay type: functional, organism-based; procedure, shortened: as §3
# Measles morbillivirus [19] = assay: Antiviral activity against measles virus genotype G3 assessed as reduction of virus yield; assay type: functional, organism-based; procedure, shortened: as §3
# Measles morbillivirus [20] = assay: Antiviral activity against measles virus genotype H2 assessed as reduction of virus yield; assay type: functional, organism-based; procedure, shortened: as §3
# Measles virus genotype A = assay: Antiviral activity against measles virus genotype A assessed as reduction of virus yield; assay type: functional, organism-based; details: Measles morbillivirus; procedure, shortened: as §3
# BSR T7/5 [21] = assay: Inhibition of measles virus RNA-dependent RNA polymerase complex activity in BSR T7/5 cells assessed as CAT promoter expression by minireplicon assay; assay type: cell-based; details: Measles morbillivirus
# Procedure, shortened: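 BSR T7/5 cells (5 × 10^5) transfected with MV L (0.24 μg), N (0.94 μg), P (0.29 μg) plasmids plus 2 μg CAT minigenome; controls lacked L. At 2 h, threefold compound dilutions (top 30 μM) or DMSO added.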
# Measles morbillivirus [22] = assay: Antiviral activity against measles virus assessed as reduction of virus yield at 15 uM administered 12 hrs postinfection; assay type: functional; design: scale not given: the % may be the effect or the level left
# Procedure, shortened: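 One-step time-of-addition: 3 × 10^5 cells infected with MV at MOI 1.0 PFU/cell; compound (15 μM final) added at set times postinfection; DMSO controls. At 20 h postinfection, cell-associated virus harvested and titered by TCID50; two experiments.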
# BSR T7/5 [23] = assay: Inhibition of Nipah virus RNA-dependent RNA polymerase complex activity in BSR T7/5 cells assessed as CAT promoter expression by minireplicon assay; assay type: cell-based; details: Henipavirus nipahense
# Procedure, shortened: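 BSR T7/5 cells (T7 polymerase-expressing) transfected with plasmids for Nipah L (0.4 μg), N (1.25 μg), P (0.8 μg) plus 3.5 μg Nipah CAT minigenome reporter; controls lacked L plasmid. Compound added 2 h posttransfection in threefold dilutions (highest 30 μM), DMSO controls.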
# Escherichia phage T7 = assay: Inhibition of Enterobacteria phage T7 polymerase assessed as F protein synthesis by in vitro transcription/translation assay
# Procedure, shortened: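 Cell-free rabbit reticulocyte lysate with 0.5 μg T7-promoter MV F plasmid, 20 μCi [35S]methionine and 50 μM compound or DMSO, 30°C for 90 min. Products separated on 12% SDS gels and autoradiographed. Control: plasmid with F gene reversed relative to the T7 promoter.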
smiles,measurement,setting,value
Cc1ccc2nsnc2c1S(=O)(=O)Nc1ccc(Cl)cc1,EC50,Measles morbillivirus [1],2000 nM
same,CC50,[2],100000 nM
same,Ratio CC50/EC50,[3],50
Cc1ccc2[nH]c(=O)c(CNS(=O)(=O)c3ccccc3)c(-c3ccccc3)c2c1,EC50,Measles morbillivirus [1],15700 nM
same,CC50,[2],> 150000 nM
same,CC50 at 30 h,[4],71000 nM
same,Ratio CC50/EC50,[3],>10
same,Ratio CC50/EC50,[5],4.5
Cn1nc(C(F)(F)F)cc1C(=O)Nc1ccc(S(=O)(=O)N2CCCC2)cc1,EC50,Measles morbillivirus [1],240 nM
same,CC50,[2],> 300000 nM
same,Activity,Measles morbillivirus [6],inactive
same,Activity,Measles morbillivirus [7],Active
same,Activity,Measles morbillivirus [8],Active
same,Activity,Measles morbillivirus [9],inactive
same,EC50,Measles morbillivirus [10],90 nM
same,EC50,[11],80 nM
same,EC50,[12],100 nM
same,EC50,Measles morbillivirus [13],110 nM
same,EC50,Measles morbillivirus [14],140 nM
same,CC50 at 30 h,[4],> 500000 nM
same,Activity,Vero,20%
same,Activity,Measles morbillivirus [15],Active
same,EC50,Morbillivirus canis,28000 nM
same,EC50,[16],> 75000 nM
same,Activity,Measles morbillivirus [17],Active
same,EC50,Measles morbillivirus [18],50 nM
same,EC50,Measles morbillivirus [19],110 nM
same,EC50,Measles morbillivirus [20],35 nM
same,EC50,Measles virus genotype A,240 nM
same,Activity,BSR T7/5 [21],Active
same,Activity,Measles morbillivirus [22],99.9%
same,Activity,BSR T7/5 [23],inactive
same,Activity,Escherichia phage T7,inactive
O=C(NC(=O)N(c1ccc(Cl)cc1)S(=O)(=O)c1ccccc1)Nc1ccccc1Cl,EC50,Measles morbillivirus [1],2800 nM
same,CC50,[2],121000 nM
same,Ratio CC50/EC50,[3],43.2
